Experimental data taken from ChEMBL document CHEMBL3856284, “Discovery, design and synthesis of 6H-anthra[1,9-cd]isoxazol-6-one scaffold as G9a inhibitor through a combination of shape-based virtual screening and structure-based molecular modification” (Bioorg Med Chem, 2016).
Active and inactive are the calls of the source. The rule behind the calls is not given here.

Columns and labels:
[1] = target: T1, Histone-lysine N-methyltransferase EHMT2 (Homo sapiens, UniProt Q96KQ7); test: Inhibition of G9a (unknown origin) using biotinylated-histone H3 (1 to 21 residues)/S-adenosyl-methionine as substrate/methyl donor after 3 hrs by AlphaScreen assay
T1 sequence (Q96KQ7 whole entry): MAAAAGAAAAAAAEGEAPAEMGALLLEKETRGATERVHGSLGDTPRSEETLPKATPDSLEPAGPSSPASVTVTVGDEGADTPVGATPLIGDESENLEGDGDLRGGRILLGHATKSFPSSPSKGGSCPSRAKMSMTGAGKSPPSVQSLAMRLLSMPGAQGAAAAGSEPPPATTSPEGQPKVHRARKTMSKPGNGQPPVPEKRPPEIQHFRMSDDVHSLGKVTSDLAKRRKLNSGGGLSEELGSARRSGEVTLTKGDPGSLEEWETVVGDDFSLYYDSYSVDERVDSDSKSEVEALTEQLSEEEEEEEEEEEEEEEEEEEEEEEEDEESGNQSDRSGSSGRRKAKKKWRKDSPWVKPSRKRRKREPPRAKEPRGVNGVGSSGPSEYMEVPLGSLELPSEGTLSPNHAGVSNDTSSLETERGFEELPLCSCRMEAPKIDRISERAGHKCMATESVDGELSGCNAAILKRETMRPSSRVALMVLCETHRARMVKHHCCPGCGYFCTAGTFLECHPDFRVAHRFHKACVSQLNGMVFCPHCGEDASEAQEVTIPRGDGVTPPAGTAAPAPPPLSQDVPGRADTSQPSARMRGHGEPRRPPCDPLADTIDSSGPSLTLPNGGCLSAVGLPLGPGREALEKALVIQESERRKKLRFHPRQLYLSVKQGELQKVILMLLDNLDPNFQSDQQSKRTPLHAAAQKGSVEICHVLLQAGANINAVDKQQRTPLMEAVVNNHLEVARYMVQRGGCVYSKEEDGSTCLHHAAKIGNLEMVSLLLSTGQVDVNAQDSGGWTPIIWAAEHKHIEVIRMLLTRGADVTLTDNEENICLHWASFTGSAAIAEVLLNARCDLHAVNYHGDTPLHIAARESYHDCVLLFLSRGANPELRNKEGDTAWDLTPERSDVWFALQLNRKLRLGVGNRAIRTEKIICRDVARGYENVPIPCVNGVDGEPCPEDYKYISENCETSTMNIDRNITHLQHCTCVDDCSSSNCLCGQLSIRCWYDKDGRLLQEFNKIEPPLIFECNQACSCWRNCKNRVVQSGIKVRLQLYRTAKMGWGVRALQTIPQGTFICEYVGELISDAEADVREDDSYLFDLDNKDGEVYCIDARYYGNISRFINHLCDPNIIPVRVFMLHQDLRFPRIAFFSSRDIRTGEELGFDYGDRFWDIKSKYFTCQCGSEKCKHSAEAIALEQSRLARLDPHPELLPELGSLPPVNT
How it was run: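 AlphaScreen G9a assay. Compounds were first screened at 10 µM. IC50 came from concentration-response curves of ten escalating concentrations (0.1 nM–10 µM), using two independent experiments, reported as mean ± SD.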

[2] = test system: MCF7; test: Induction of phenotypic changes in human MCF7 cells at 2 uM after 24 hrs by inverted light microscopic method; type: functional, cell-based
How it was run: (§1)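 MCF-7 cells were incubated 24 h with 2, 4 or 8 µM compound, with an untreated group as control. Cell morphology (distortion, blebbing, shrinkage, rounding, necrosis) was examined under an inverted light microscope at ×200.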

[3] = test system: Mus musculus; test: Cmax in mouse at 10 mg/kg, po after 5 mins to 24 hrs by LC-MS/MS analysis; details: in vivo
[4] = Antiproliferative activity against human MCF7 cells assessed as inhibition of cell viability after 72 hrs by MTT assay; type: functional, cell-based; details: MCF7, 72 h
[5] = test system: MCF7; test: Induction of apoptosis in human MCF7 cells assessed as necrotic cells at 8 uM after 48 hrs by annexin V staining-based flow cytometric analysis (reference value: 5.65%); type: functional
[6] = test system: Mus musculus; test: Tmax in mouse at 10 mg/kg, iv after 2 mins to 24 hrs by LC-MS/MS analysis; details: in vivo
[7] = test system: Mus musculus; test: Half life in mouse at 10 mg/kg, po after 5 mins to 24 hrs by LC-MS/MS analysis; details: in vivo
[8] = Antiproliferative activity against human HepG2 cells assessed as inhibition of cell viability after 72 hrs by MTT assay; type: functional, cell-based; details: HepG2, 72 h
[9] = Antiproliferative activity against human HCT116 cells assessed as inhibition of cell viability after 72 hrs by MTT assay; type: functional, cell-based; details: HCT-116, 72 h
[10] = test system: Mus musculus; test: Clearance in mouse at 10 mg/kg, iv after 2 mins to 24 hrs by LC-MS/MS analysis; details: in vivo
[11] = target: T2, Histone-lysine N-methyltransferase EHMT2 (Homo sapiens) (UniProt Q96KQ7); test: Inhibition of G9a in human MCF7 cells assessed as decrease in dimethylation level of H3K9 at […] after 48 hrs by Western blot method; type: cell-based
T2 sequence (whole entry): T1 sequence (Q96KQ7 whole entry)

[12] = target: T2, Histone-lysine N-methyltransferase EHMT2 (Homo sapiens); test: Inhibition of G9a in human MCF7 cells assessed as decrease in trimethylation level of H3K9 after 48 hrs by Western blot method; type: cell-based
[13] = test system: MCF7; test: Induction of phenotypic changes in human MCF7 cells assessed as round in shape at 8 uM after 24 hrs by inverted light microscopic method; type: functional, cell-based; how it was run: as §1
[14] = test system: MCF7; test: Induction of apoptosis in human MCF7 cells assessed as early apoptotic cells at 2 uM after 48 hrs by annexin V staining-based flow cytometric analysis (reference value: 0.5%); type: functional
[15] = test system: MCF7; test: Induction of necrosis in human MCF7 cells at 8 uM after 24 hrs by inverted light microscopic method; type: functional, cell-based; how it was run: as §1
[16] = test system: Mus musculus; test: Oral bioavailability in mouse at 10 mg/kg after 5 mins to 24 hrs by LC-MS/MS analysis; details: in vivo
[17] = test system: MCF7; test: Induction of apoptosis in human MCF7 cells assessed as appearance of apoptotic bodies after 24 hrs by Hoechst 33258 staining-based fluorescence microscopy; type: functional, cell-based
[18] = test system: Mus musculus; test: Volume of distribution in mouse at 10 mg/kg, iv after 2 mins to 24 hrs by LC-MS/MS analysis; details: in vivo
[19] = test system: MCF7; test: Induction of apoptosis in human MCF7 cells assessed as early apoptotic cells at 8 uM after 48 hrs by annexin V staining-based flow cytometric analysis (reference value: 0.5%); type: functional
[20] = test system: MCF7; test: Induction of apoptosis in human MCF7 cells assessed as viable cells at 4 uM after 48 hrs by annexin V staining-based flow cytometric analysis (reference value: 82.85%); type: functional; details: MCF7, 48 h, read-out: Activity
[21] = test system: Mus musculus; test: Volume of distribution in mouse at 10 mg/kg, po after 5 mins to 24 hrs by LC-MS/MS analysis; details: in vivo
[22] = test system: MCF7; test: Induction of apoptosis in human MCF7 cells assessed as necrotic cells at 2 uM after 48 hrs by annexin V staining-based flow cytometric analysis (reference value: 5.65%); type: functional

O=C1c2ccccc2-c2onc3c(N4CCCCC4)cc(NCCN4CCCC4)c1c23
IC50 [1]: 2.18 µM | Activity [2]: Active | Cmax [3]: 70.7 ng/mL | IC50 [4]: 4.52 µM | Activity [5]: 0.75% | Tmax [6]: 7.2 min | half-life [7]: 4 h | IC50 [8]: 7.93 µM | IC50 [9]: 3.18 µM | clearance [10]: 135 mL/min/kg | inhibition [11]: Active | inhibition [12]: Dose-dependent effect | Activity [13]: Active | Activity [14]: 0.3% | Activity [15]: Active | bioavailability [16]: 55.5% | Activity [17]: Dose-dependent effect | Vd [18]: 80.2 L/kg | Activity [19]: 2.75% | viability at 4 µM [20]: 70% | Vd [21]: 90.7 L/kg | Activity [22]: 3.2%
